# NR2E3 ag-1: human photoreceptor-specific nuclear receptor agonism. 360,000 compounds, 0.35% hits. CHO-S Gal4-NCOR/VP16-NR2E3 two-hybrid, luciferase. Q9Y5X4. inhibition of corepressor binding, % at 3.98 µM;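 active means inhibition above the mean of all tested compounds plus 3 SD, cut at about 70% in these data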;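 further: higher means lower luciferase signal from less NR2E3 corepressor binding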
# Target sequence (Q9Y5X4 whole entry, looked up, the tested form may be a part): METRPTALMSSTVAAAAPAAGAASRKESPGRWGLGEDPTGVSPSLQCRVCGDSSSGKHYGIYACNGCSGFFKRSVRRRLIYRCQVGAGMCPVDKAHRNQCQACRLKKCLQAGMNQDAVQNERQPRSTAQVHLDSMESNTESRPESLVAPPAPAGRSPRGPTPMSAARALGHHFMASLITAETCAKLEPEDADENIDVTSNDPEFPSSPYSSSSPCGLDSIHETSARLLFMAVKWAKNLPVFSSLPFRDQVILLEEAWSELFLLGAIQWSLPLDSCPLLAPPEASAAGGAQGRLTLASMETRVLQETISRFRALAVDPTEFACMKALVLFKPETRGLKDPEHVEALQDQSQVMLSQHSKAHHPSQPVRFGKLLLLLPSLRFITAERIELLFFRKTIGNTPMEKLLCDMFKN
# NR1D1 modulator: modulates human Rev-erb alpha binding to DNA; 370,000 compounds, 0.79% hits; Rev-erbα–FITC-DNA binding, fluorescence polarization, 90 min; activity, % at 10 µM; AID 1259318; P20393;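 active means activity above about 14%, limit read from the data; passing the limit was not always enough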
# PG9 binder: small molecules binding HIV-1 gp120 antibody PG9; TR-FRET gp120-PG9 antibody binding; inhibition, % at 6.7 µM; 360,000 compounds, 0.43% hits; in the data active means inhibition above about 8.5%
# NR2E3 ag-2: agonists of human nuclear receptor NR2E3. Q9Y5X4. GST-NR2E3/biotin-RetCOR TR-FRET, 1536-well. inhibition of corepressor binding, % at 4.78 µM. 320,000 compounds, 0.12% hits;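 active means percent inhibition above the cutoff of mean plus 3 SD of all tested compounds, set per screening campaign, cut at about 20% in these data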
#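 Material – GST-tagged NR2E3 plus biotinylated RetCOR corepressor · Quantity – NR2E3 fusion 1.35 nM · Times – 5 h incubation at 4 °C · Medium – pH 7.5 Tris-based buffer · Technique – TR-FRET, Eu(K)-anti-GST donor, streptavidin-D2 acceptor, ex 340, em 617/671 nm · Benchmarks – high control biotin, low control 0.6% DMSO · Format – 1536-well plates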
# SKN-1 block: C. elegans SKN-1 inhibition. inhibition, % at 21.8 µM. C. elegans VP596 Pgst-4::GFP/RFP ratio, acrylamide-induced, 24 h. 360,000 compounds, 0.49% hits;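 active means interference check ratio from 0.5 to 1.5 plus GFP to RFP signal ratio inhibition reaching or exceeding a fixed threshold, cut at about 30% in these data, passing the limit was not always enough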
# MT1-MMP act inh: inhibitors of human MT1-MMP activation; P50281; HT1080 RFP-PRO-GFP cells, GFP/RFP ratio fluorescence, overnight; percent of plate control window, DMSO zero; GFP/RFP ratio change, % at 20 µM; 360,000 compounds, 0.061% hits;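 active means GFP/RFP ratio change of at least 30% with cell ATP level not reduced by more than half and red fluorescence within 50% of control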
#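 Assay system: HT1080 RFP-PRO-GFP cells. Benchmarks: DMSO vehicle wells and RFP-L50D-GFP reporter cell wells. Times: overnight cell settling, then overnight compound exposure, 37 °C, 5% CO2. Compound: 20 µM single dose, 1% DMSO. Read-out basis: GFP/RFP fluorescence ratio.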
# Rev-erbA confirm: Rev-erb alpha (human) modulation, hit confirmation; activation, % at 25 µM; Rev-erb alpha FITC-DNA binding, fluorescence polarization, 90 min; shares compounds with NR1D1 modulator; 3,000 compounds, 61% hits; AID 1259319;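 active means activation at or above a set limit, or at least 3 SD above the negative control mean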
# RORg counter: affects RORgamma DNA binding in a Rev-erb alpha counter-screen; shares compounds with NR1D1 modulator; purified RORgamma protein-FITC-DNA binding, fluorescence polarization; IC50, µM; 910 compounds, 8% hits; AID 1259320;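 active means Compounds whose fitted half-maximal concentration for disrupting protein-DNA binding is below 10 micromolar; the record names Rev-erb in its text, so the target is in doubt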
# Numbers stand for hits; . = inactive; / = not tested or not shown. Shown are actives, neighbours in structure and some others; about 1.9% of the full set was active somewhere.
SMILES,NR2E3 ag-1,NR1D1 modulator,PG9 binder,NR2E3 ag-2,SKN-1 block,MT1-MMP act inh,Rev-erbA confirm,others
CCN(C(=O)c1ccco1)c1nnc(-c2ccc(OC)cc2)s1,.,24.8,.,.,.,.,.,
Cc1sc2nc(-c3ccco3)oc(=O)c2c1C,.,.,.,.,.,.,/,
Cn1cc(CC(=O)Nc2ccc(Nc3cccnc3)cc2)c2ccccc21,/,.,.,/,/,/,/,
Cc1ccc(S(=O)(=O)N2CC3=C(c4ccccc4)CC4(C)C(=O)C(C)(C)CC4=C3C2)cc1 (stereo unspecified),/,.,.,/,/,/,/,
CCOC(=O)c1c(-c2cccs2)csc1NC(=O)c1ccco1,.,36,.,.,.,.,.,
O=C(Nc1ccccn1)c1c(O)c2cccc3c2n(c1=O)CCC3,.,32.4,.,.,.,.,.,
O=c1cc(-c2ccccc2Cl)oc2c(NS(=O)(=O)c3cccs3)ccc(O)c12,.,27,.,.,.,.,33,RORg counter=.
CCn1c2ccccc2c2cc(C3C(C#N)=C(C)NC(C)=C3C#N)ccc21,.,102,.,.,.,.,63,RORg counter=.
COc1ccc(Nc2nc(-c3ccc(OC)cc3)cs2)cc1,.,.,.,.,.,.,/,
O=C(CSc1nnc(CNc2ccc(F)cc2)n1CC1CCCO1)Nc1ccccc1 (stereo unspecified),.,.,.,.,.,.,/,
C=C1c2c(Cl)ccc(O)c2C(O)=C2C(=O)[C@]3(O)C(O)=C(C(N)=O)C(=O)[C@@H](N(C)C)[C@@H]3[C@@H](O)[C@H]12,/,.,/,/,/,/,/,
O=S(=O)(c1ccc(C(F)(F)F)cc1)N1CCCc2nc(-c3ccccc3)ccc21,/,.,.,/,/,/,/,
CCOC(=O)C1=C(CC)Nc2ccccc2N/C1=N\S(=O)(=O)c1ccc2ccccc2c1,.,.,.,.,.,.,/,
COc1ccccc1C(=O)Nc1ccon1,.,.,.,.,.,.,/,
Cc1cc(-c2n[nH]c(=S)n2N=Cc2cccc(Oc3ccccc3)c2)n[nH]1,/,.,/,/,/,/,/,
COc1ccc(N2CCN(CCCNC(=O)CCc3cccc(F)c3)CC2)cc1,/,.,/,/,/,/,/,
Fc1cccc2sc(Nc3nc4cc5c(cc4s3)OCCO5)nc12,.,34,.,.,.,.,35,RORg counter=.
O=C(NCc1ccco1)c1ccc(Cn2c(=O)c3sccc3n(Cc3cccc(F)c3)c2=O)cc1,.,34,.,.,.,.,37,RORg counter=.
Clc1ccc(-c2nn3c(-c4ccccc4)nnc3s2)cc1,.,24,.,.,.,.,.,
Clc1ccc(Sc2cnc3ccccc3n2)cc1,.,31.5,.,.,.,.,29.5,
COc1nc(-c2ccccc2)ccc1-c1noc(-c2ccccc2F)n1,.,29.5,.,.,.,.,.,
O=C1COc2ccc(C(=O)COC(=O)c3c(F)cccc3Cl)cc2N1,.,16,.,.,.,.,.,
CC1CCCC(NC(=O)CSC2=Nc3ccccc3C3CC=NN23)C1C (stereo unspecified),.,17.0,.,.,.,.,.,
CCOC(=O)c1cnc2cc(-c3ccc(Cl)cc3)nn2c1N,.,20,.,.,.,.,.,
O=C(O)CSc1nc2c(cnn2-c2ccccc2)c(=O)n1-c1ccc(Br)cc1,.,.,.,.,.,.,/,
SMILES,NR2E3 ag-1,NR1D1 modulator,PG9 binder,NR2E3 ag-2,SKN-1 block,MT1-MMP act inh,Rev-erbA confirm,others
CCCCCCNC(=O)C(C#N)c1nc2ccccc2nc1N1CCOCC1 (stereo unspecified),.,40,.,.,.,.,34,RORg counter=.
COCCn1c(C)cc(C(=O)CSc2ccc(NC(C)=O)cc2)c1C,.,.,.,.,.,.,/,
O=[N+]([O-])c1cc([N+](=O)[O-])c(Oc2cccnc2Br)cc1NN1CCCCC1,.,16,.,.,.,.,.,
Cc1ccc(-c2nc3c(c(=O)c4ccccc4n3C)c(=O)n2-c2ccc(F)cc2)cc1,.,69.2,.,.,.,.,43.2,RORg counter=2.66
Cc1cc2oc(=O)cc(-c3ccccc3)c2c(C)c1-c1ccc(O)cc1,.,17,.,/,.,.,.,
Cn1cc(/C=C2\SC(=O)NC2=S)c2ccccc21,.,27.3,.,.,.,.,.,
CCc1noc(C)c1C(=O)Nc1ccc(F)c(F)c1,.,.,.,.,.,.,/,
Cc1cccc(OCC(=O)NC(=S)Nc2ccccc2N2CCOCC2)c1C,.,40.0,.,.,.,.,.,
COc1ccc(-c2nc(C#N)c(N3CCC(C(N)=O)CC3)o2)cc1,.,.,.,.,.,.,/,
COc1ccc(OC)c(NC(=O)c2sc3nc(Cc4ccccc4)cc(C(F)(F)F)c3c2N)c1,.,82,.,.,.,.,29,
COc1cc(OC)cc(-c2c(Sc3ccccc3)c3cc(-c4cnc(N5CCOCC5)nc4)ccc3n2C)c1,.,.,.,/,.,.,/,
Cc1ccc(-n2c(SCC(=O)O)nc3sc4c(c3c2=O)CC(C)(C)SC4)cc1,.,.,.,/,.,.,/,
COC(=O)c1cc(-c2cccc(C(C)C)c2)c(=O)n2c1CCC2,/,.,/,/,/,/,/,
O=C(/C=C/c1cccs1)Nc1ccncc1,.,.,.,.,.,.,/,

# Screening results (PubChem BioAssay)
